# From ChEMBL document CHEMBL2440039, “Synthesis and pharmacological evaluation of novel N-aryl-3,4-dihydro-1'H-spiro[chromene-2,4'-piperidine]-1'-carboxamides as TRPM8 antagonists” (Bioorg Med Chem, 2013)
# Tests used:
# Mus musculus [1] = assay: Inhibition of oxaliplatin-induced peripheral neuropathic pain in acetone spray-induced cold allodynia C57/BL6 mouse model assessed as inhibition of nocifensive paw licking behavior at 30 mg/kg, po; format: functional
# Procedure, shortened: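 Male C57/BL6 mice (20–30 g) received oxaliplatin (3 mg/kg ip, in 5% glucose, 10 ml/kg) and were tested for cold allodynia 3 days later. Compound was dosed po 30 min before acetone spray, with 0.5% MC as vehicle. Nocifensive paw licking/flicking was scored. Analysis was one-way ANOVA with Bonferroni versus vehicle.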
# [2] = Cmax in Sprague-Dawley rat at 10 mg/kg, po; format: ADME, organism-based; design: dose 10 mg/kg, route oral; conditions: in vivo
# Procedure, shortened: (§1)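 Male SD rats (180–220 g, n=3), fasted overnight, single oral gavage dose as suspension in 1% Tween 80 / 0.5% w/v methyl cellulose in water. Blood (K2EDTA) drawn 0.5–24 h post dose. Plasma taken by liquid–liquid extraction with internal standard and measured by achiral LC/MS/MS. Values given as mean ± SD.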
# [3] = target: Transient receptor potential cation channel subfamily V member 1 (Homo sapiens, UniProt Q8NER1); assay: Antagonist activity at human TRPV1 expressed in CHO cells assessed as inhibition of capsaicin-induced 45Ca2+ uptake incubated for 10 mins prior to capsaicin-challenge measured after 2 to 5 mins by liquid scintillation counting analysis; format: cell-based
# Chain of Transient receptor potential cation channel subfamily V member 1 (Q8NER1 whole entry): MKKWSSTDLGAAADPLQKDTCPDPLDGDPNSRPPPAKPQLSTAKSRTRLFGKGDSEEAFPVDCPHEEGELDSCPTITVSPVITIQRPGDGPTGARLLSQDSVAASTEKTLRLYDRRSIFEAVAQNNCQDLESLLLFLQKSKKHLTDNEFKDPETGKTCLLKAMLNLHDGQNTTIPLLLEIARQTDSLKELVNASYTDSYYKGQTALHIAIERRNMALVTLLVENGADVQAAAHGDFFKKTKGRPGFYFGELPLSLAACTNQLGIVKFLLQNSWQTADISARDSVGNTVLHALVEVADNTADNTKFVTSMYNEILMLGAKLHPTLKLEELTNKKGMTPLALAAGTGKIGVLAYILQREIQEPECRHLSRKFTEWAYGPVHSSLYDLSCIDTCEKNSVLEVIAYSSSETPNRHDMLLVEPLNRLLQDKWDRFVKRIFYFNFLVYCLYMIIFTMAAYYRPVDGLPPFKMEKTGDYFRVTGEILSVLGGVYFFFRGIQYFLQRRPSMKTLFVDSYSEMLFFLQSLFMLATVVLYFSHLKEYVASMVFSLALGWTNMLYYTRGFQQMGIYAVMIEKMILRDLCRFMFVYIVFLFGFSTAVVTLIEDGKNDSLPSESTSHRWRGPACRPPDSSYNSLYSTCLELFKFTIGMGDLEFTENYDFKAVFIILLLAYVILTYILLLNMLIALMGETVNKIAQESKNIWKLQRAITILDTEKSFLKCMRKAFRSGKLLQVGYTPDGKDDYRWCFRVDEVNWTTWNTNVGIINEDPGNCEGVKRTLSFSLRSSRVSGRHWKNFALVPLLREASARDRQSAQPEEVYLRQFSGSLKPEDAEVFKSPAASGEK
# Procedure, shortened: (§2)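 CHO cells stably expressing human TRPA1, TRPV1, TRPV3 or TRPV4. Temperature 30 °C for TRPV1, 32 °C for TRPV3, 25 °C for TRPV4 and TRPA1. Compound preincubated 10 min, then 45Ca2+ (5 µCi/mL final) and agonist added. Wash after 2–5 min, lyse, scintillation count. TRPV1 IC50 from six-point curves in at least two experiments. TRPA1, TRPV3 and TRPV4 run in duplicate as % inhibition at 1.0 µM.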
# [4] = target: Transient receptor potential cation channel subfamily V member 4 (Homo sapiens) (UniProt Q9HBA0); assay: Antagonist activity at human TRPV4 expressed in CHO cells assessed as inhibition of 4alphaPDD-induced 45Ca2+ uptake at 1 uM incubated for 10 mins prior to 4alphaPDD-challenge measured after 2 to 5 mins by liquid scintillation counting analysis; format: cell-based; procedure, shortened: as §2
# Chain of Transient receptor potential cation channel subfamily V member 4 (Homo sapiens) (Q9HBA0 whole entry): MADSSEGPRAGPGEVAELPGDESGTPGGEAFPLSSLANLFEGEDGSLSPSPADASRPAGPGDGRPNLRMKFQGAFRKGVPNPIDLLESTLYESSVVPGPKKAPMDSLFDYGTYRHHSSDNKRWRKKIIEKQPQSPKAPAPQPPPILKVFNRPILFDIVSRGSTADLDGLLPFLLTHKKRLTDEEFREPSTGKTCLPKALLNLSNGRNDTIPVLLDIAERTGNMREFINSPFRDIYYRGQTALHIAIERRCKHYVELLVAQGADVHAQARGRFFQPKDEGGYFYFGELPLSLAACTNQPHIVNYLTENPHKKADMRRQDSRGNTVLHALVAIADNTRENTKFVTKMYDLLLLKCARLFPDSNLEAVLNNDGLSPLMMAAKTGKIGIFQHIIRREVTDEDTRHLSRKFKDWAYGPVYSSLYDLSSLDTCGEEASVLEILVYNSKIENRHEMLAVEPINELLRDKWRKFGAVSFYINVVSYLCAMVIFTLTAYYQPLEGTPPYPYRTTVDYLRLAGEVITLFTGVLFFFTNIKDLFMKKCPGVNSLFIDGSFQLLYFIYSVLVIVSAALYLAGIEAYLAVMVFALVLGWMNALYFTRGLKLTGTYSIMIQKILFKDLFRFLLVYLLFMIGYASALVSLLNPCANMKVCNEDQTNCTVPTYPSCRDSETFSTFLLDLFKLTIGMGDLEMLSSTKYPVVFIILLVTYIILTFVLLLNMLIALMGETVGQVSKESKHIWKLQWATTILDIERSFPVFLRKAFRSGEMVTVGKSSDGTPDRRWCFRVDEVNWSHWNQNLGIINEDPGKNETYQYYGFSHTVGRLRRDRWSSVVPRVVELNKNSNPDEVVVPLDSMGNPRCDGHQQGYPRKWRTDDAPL
# Rattus norvegicus [5] = assay: Inhibition of acetone spray-induced cold allodynia in Sprague-Dawley rat chronic constriction injury model at 10 mg/kg, po after 0.5 hrs; format: functional
# Procedure, shortened: (§3)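 Male SD rats (160–200 g) with sciatic nerve chronic constriction injury under ketamine/xylazine, tested 7 days later at 21 ± 0.5 °C. Oral dose, vehicle 0.5% MC. Acetone 100 µl sprayed on ipsilateral paw, repeated 3–5 times at 5 min intervals. Flinches and licking counted over 2 min at 0, 0.5, 1, 2 and 3 h, scored clinically.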
# Rattus norvegicus [6] = assay: AUC (0 to t) in Sprague-Dawley rat at 10 mg/kg, po; format: ADME, organism-based, Plasma; design: dose 10 mg/kg, route oral; conditions: in vivo; procedure, shortened: as §1
# Mus musculus [7] = assay: Inhibition of oxaliplatin-induced peripheral neuropathic pain in po dosed acetone spray-induced cold allodynia C57/BL6 mouse model assessed as inhibition of nocifensive paw licking behavior; format: functional, organism-based
# Procedure, shortened: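 Male C57/BL6 mice (20–30 g) given oxaliplatin 3 mg/kg ip in 5% glucose and tested for cold allodynia 3 days later. Compound given po (3, 10, 30 mg/kg) 30 min before acetone spray, vehicle 0.5% MC. Nocifensive paw licking recorded. One-way ANOVA with Bonferroni test.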
# [8] = target: T1, Transient receptor potential cation channel subfamily V member 3 (Homo sapiens) (UniProt Q8NET8); assay: Antagonist activity at human TRPV3 expressed in CHO cells assessed as inhibition of 2APB-induced 45Ca2+ uptake at 1 uM incubated for 10 mins prior to 2APB-challenge measured after 2 to 5 mins by liquid scintillation counting analysis; format: cell-based; procedure, shortened: as §2
# T1 sequence (whole entry): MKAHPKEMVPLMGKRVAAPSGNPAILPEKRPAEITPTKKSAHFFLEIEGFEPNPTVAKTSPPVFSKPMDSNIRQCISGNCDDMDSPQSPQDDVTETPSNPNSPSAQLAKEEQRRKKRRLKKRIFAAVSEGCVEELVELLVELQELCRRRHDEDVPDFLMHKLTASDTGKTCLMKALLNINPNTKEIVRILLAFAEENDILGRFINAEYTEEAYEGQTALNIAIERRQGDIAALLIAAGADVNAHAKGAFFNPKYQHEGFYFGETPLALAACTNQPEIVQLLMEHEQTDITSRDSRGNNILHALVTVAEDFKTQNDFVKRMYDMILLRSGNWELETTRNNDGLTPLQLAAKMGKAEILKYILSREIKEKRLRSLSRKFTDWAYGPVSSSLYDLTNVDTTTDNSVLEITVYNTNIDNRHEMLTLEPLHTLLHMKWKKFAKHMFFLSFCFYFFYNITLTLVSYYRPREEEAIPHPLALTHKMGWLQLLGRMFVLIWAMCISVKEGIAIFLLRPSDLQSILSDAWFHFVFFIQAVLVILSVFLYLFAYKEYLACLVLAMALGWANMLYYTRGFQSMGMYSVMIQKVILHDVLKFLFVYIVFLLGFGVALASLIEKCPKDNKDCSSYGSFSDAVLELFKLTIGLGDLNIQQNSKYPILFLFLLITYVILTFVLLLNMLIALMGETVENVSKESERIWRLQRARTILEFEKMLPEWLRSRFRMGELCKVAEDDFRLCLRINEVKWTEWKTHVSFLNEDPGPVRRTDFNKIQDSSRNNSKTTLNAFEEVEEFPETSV
# [9] = target: Transient receptor potential cation channel subfamily A member 1 (Homo sapiens) (UniProt O75762); assay: Antagonist activity at human TRPA1 expressed in CHO cells assessed as inhibition of allyl isothiocyanate-induced 45Ca2+ uptake at 1 uM incubated for 10 mins prior to allyl isothiocyanate-challenge measured after 2 to 5 mins by liquid scintillation counting analysis; format: cell-based; procedure, shortened: as §2
# Chain of Transient receptor potential cation channel subfamily A member 1 (Homo sapiens) (O75762 whole entry): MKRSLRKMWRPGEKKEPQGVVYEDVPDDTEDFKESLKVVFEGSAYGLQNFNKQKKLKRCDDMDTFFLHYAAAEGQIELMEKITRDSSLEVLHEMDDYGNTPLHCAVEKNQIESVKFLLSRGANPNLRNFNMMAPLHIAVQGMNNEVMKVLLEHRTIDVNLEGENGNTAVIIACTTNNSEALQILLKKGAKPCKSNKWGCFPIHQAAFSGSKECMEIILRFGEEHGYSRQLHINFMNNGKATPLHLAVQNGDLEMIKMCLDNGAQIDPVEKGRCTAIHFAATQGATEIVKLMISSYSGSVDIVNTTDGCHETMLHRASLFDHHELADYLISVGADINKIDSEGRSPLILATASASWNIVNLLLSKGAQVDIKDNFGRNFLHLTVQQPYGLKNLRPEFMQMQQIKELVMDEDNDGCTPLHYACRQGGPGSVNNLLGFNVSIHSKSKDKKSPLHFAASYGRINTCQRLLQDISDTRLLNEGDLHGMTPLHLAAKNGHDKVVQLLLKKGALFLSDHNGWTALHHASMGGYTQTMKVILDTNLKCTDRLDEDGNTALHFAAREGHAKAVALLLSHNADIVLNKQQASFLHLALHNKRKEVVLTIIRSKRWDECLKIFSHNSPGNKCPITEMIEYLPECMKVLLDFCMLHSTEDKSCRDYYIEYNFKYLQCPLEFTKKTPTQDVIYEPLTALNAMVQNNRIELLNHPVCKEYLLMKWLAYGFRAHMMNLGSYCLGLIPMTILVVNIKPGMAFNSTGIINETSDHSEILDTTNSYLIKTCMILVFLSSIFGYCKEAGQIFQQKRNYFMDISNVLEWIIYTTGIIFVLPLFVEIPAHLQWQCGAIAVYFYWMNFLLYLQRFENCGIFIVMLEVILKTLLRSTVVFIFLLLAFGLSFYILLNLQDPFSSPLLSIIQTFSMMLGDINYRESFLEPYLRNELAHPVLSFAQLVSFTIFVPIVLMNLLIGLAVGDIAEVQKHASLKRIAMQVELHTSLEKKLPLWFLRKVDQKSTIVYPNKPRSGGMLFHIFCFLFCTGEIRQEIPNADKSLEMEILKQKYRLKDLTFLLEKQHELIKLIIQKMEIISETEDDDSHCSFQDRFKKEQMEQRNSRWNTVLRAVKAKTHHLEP
# Rattus norvegicus [10] = assay: Drug uptake in Sprague-Dawley rat at 10 mg/kg, po up to 8 hrs; format: ADME, organism-based; design: dose 10 mg/kg, route oral; conditions: in vivo; procedure, shortened: as §1
# [11] = Tmax in Sprague-Dawley rat at 10 mg/kg, po; format: ADME, organism-based; design: dose 10 mg/kg, route oral; conditions: in vivo; procedure, shortened: as §1
# Rattus norvegicus [12] = assay: Inhibition of acetone spray-induced cold allodynia in Sprague-Dawley rat chronic constriction injury model at 10 mg/kg, po after 1 hr; format: functional; procedure, shortened: as §3
# [13] = target: Transient receptor potential cation channel subfamily M member 8 (Homo sapiens, UniProt Q7Z2W7); assay: Antagonist activity at human TRPM8 expressed in CHO cells assessed as inhibition of icilin-induced 45Ca2+ uptake incubated for 10 mins prior to icilin-challenge measured after 4 mins by liquid scintillation counting analysis; format: cell-based
# Chain of Transient receptor potential cation channel subfamily M member 8 (Homo sapiens, UniProt Q7Z2W7) (Q7Z2W7 whole entry): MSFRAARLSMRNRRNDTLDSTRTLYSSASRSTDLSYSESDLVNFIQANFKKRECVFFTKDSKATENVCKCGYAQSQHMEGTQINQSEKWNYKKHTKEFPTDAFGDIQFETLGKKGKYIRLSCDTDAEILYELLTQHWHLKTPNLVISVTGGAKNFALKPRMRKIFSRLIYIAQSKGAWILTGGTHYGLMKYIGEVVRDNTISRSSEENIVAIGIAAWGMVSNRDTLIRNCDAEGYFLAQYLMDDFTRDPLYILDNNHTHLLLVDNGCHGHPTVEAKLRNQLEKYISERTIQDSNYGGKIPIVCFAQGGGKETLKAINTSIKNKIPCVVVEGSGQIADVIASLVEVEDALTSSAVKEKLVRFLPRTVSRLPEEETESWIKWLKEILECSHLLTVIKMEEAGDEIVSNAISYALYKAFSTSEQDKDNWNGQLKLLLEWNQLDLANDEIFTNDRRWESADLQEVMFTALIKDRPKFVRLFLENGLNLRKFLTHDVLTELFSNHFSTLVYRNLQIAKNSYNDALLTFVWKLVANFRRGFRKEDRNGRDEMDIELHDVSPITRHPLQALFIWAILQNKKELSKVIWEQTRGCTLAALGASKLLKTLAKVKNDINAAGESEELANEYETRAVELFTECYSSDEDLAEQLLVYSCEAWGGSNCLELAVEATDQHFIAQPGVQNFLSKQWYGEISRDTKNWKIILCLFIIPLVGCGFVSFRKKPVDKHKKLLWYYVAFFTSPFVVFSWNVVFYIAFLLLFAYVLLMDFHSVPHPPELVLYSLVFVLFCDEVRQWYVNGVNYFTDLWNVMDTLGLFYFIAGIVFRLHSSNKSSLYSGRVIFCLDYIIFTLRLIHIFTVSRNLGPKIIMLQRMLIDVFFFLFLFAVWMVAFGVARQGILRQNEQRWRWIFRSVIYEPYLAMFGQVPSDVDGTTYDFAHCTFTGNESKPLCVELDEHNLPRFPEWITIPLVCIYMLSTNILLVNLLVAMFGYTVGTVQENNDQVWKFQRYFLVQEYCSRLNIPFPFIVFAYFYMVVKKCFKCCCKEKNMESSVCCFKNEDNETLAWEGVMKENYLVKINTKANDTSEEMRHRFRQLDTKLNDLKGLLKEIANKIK
# Procedure, shortened: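 CHO cells stably expressing human TRPM8 in DMEM F-12 with 10% FBS and G418, seeded overnight. Assay buffer is DMEM F12 with 0.1% BSA and 1.8 mM CaCl2, run at 25 °C. Compound added 10 min before 45Ca2+ (5 µCi/mL final) and icilin. Wash after 4 min, lyse, count cpm. IC50 from six-point curves by nonlinear regression, at least two independent experiments.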
# Rattus norvegicus [14] = assay: Inhibition of acetone spray-induced cold allodynia in Sprague-Dawley rat chronic constriction injury model at 10 mg/kg, po after 3 hrs; format: functional; procedure, shortened: as §3
# [15] = Metabolic stability in human liver microsomes assessed as compound remaining at 1 uM after 60 mins by LC/MS/MS analysis; format: ADME, Microsome; conditions: read-out: Stability
# Procedure, shortened: (§4)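 Liver microsomes (1.0 mg/mL protein) from male CD1 mouse, Wistar rat, Beagle dog, Cynomolgus monkey, or pooled human. Test item 1.0 µM in KH2PO4 buffer pH 7.4 with 2.0 mM NADPH (final) at 37 °C for 60 min, stopped with TBME. Extract read by LC/MS/MS as area ratio to internal standard. Percent remaining is 60 min relative to 0 min.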
# [16] = Metabolic stability in CD-1 mouse liver microsomes assessed as compound remaining at 1 uM after 60 mins by LC/MS/MS analysis; format: ADME, Microsome; conditions: read-out: Stability; procedure, shortened: as §4
# [17] = Metabolic stability in Beagle dog liver microsomes assessed as compound remaining at 1 uM after 60 mins by LC/MS/MS analysis; format: ADME, Canis lupus familiaris, Microsome; conditions: read-out: Stability; procedure, shortened: as §4
# [18] = Metabolic stability in Wistar rat liver microsomes assessed as compound remaining at 1 uM after 60 mins by LC/MS/MS analysis; format: ADME, Microsome; conditions: read-out: Stability; procedure, shortened: as §4
# Mus musculus [19] = assay: Inhibition of icilin-induced wet dog shakes in C57/BL6 mouse at 30 mg/kg, po administered 30 mins prior to icilin-challenge measured for 30 mins; format: functional
# Procedure, shortened: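 Male C57/BL6 mice (20–30 g) acclimatized in a bell jar 10 min daily for 3 days. Icilin 30 mg/kg ip in 20% DMSO / 1% Tween 80. Compound given po 30 min before icilin, vehicle 0.5% MC. Wet dog shakes counted for 30 min after icilin. One-way ANOVA with Bonferroni test.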
# [20] = target: Transient receptor potential cation channel subfamily M member 8 (Rattus norvegicus, UniProt Q8R455); assay: Antagonist activity at rat TRPM8 by 45Ca2+ uptake assay
# Chain of Transient receptor potential cation channel subfamily M member 8 (Rattus norvegicus, UniProt Q8R455) (Q8R455 whole entry): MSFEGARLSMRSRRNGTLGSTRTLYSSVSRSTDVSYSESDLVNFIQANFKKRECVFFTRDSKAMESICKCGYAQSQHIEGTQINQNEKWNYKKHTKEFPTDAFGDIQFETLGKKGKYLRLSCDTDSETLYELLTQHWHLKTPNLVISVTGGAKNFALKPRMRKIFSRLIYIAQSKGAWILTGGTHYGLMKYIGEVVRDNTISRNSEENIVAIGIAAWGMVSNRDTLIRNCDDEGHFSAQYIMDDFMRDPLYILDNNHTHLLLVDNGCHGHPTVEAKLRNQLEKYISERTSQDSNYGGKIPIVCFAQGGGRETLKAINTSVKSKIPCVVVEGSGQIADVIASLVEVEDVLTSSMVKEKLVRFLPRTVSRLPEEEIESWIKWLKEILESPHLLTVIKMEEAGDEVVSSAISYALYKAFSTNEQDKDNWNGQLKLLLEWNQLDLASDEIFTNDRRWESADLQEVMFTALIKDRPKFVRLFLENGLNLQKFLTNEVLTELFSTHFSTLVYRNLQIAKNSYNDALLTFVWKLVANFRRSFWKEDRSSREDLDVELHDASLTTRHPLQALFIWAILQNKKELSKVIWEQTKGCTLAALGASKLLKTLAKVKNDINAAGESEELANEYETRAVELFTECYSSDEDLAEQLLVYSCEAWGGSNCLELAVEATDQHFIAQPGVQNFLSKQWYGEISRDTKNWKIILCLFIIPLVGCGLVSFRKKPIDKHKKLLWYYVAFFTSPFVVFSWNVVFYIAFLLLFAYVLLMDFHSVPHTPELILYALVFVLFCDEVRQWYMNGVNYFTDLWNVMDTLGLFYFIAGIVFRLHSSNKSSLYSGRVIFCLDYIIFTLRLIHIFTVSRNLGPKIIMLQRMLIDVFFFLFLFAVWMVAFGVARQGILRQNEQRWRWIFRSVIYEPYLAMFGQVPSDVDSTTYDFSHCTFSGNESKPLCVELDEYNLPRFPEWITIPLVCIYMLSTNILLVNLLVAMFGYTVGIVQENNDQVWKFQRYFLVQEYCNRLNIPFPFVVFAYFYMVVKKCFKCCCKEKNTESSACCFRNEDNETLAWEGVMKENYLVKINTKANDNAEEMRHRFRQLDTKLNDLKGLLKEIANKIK
# [21] = Metabolic stability in cynomolgus monkey liver microsomes assessed as compound remaining at 1 uM after 60 mins by LC/MS/MS analysis; format: ADME, Macaca fascicularis, Microsome; conditions: read-out: Stability; procedure, shortened: as §4
# Rattus norvegicus [22] = assay: Inhibition of acetone spray-induced cold allodynia in Sprague-Dawley rat chronic constriction injury model at 10 mg/kg, po after 2 hrs; format: functional; procedure, shortened: as §3
compound,measurement,setting,value
O=C(Nc1ccc(OC(F)(F)F)cc1)N1CCC2(CC1)C[C@@H](O)c1cccc(Cl)c1O2,Efficacy,Mus musculus [1],100%
same,Cmax,[2],1090 ng/mL
same,IC50,[3],> 1000 nM
same,inhibition,[4],38.8%
same,Efficacy,Rattus norvegicus [5],39%
same,AUCt,Rattus norvegicus [6],4980 ng·h/mL
same,inhibition,Mus musculus [7],Dose-dependent effect
same,inhibition,[8],27.7%
same,inhibition,[9],23.5%
same,Drug uptake,Rattus norvegicus [10],Active
same,Tmax,[11],1 h
same,Efficacy,Rattus norvegicus [12],66%
same,IC50,[13],8.9 nM
same,Efficacy,Rattus norvegicus [14],65%
same,"remaining at 1 h, 1 µM",[15],67%
same,"remaining at 1 h, 1 µM",[16],81%
same,"remaining at 1 h, 1 µM",[17],42%
same,"remaining at 1 h, 1 µM",[18],79%
same,Efficacy,Mus musculus [19],72%
same,IC50,[20],16.5 nM
same,"remaining at 1 h, 1 µM",[21],72%
same,Efficacy,Rattus norvegicus [22],74%
